From ChEMBL document CHEMBL4609986 (Bioorg Med Chem, 2020)
pEC50, pKd: −log10 of the molar value.

What was measured:
[1] = target: T1, Dual specificity tyrosine-phosphorylation-regulated kinase 1A (Homo sapiens, UniProt Q13627); assay: Inhibition of DYRK1A in human pancreatic islets assessed as induction of pancreatic beta-cells replication measured after 48 hrs by Hoechst 33342 staining based analysis
How it was run: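 Human islets (85-95% purity) rested 12 h in low-glucose DMEM with 10% FBS and 20 nM exendin-4. Dispersed to single cells and plated on 804G-conditioned-matrix 384-well plates for 48 h. Treated 48 h, then fixed with 4% PFA. Stained with anti-insulin, anti-Ki-67 and 4 μM Hoechst 33342; Ki67+Insulin+/Insulin+ scored by high-content imaging against per-plate cutoffs.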

[2] = target: T1, Dual specificity tyrosine-phosphorylation-regulated kinase 1A; assay: Inhibition of human DYRK1A transfected in HEK293T cells co-transfected with Renilla plasmid, pGL3-NFAT and NFATc1 assessed as derepression of NFAT-dependent luciferase activity measured after 48 hrs by luciferase assay; format: cell-based, HEK-293T
How it was run: (§1)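 HEK293T cells transfected with PEI using DYRK1A, Renilla plasmid, IL-2-based pGL3-NFAT firefly reporter and NFATc1. Next day the same transfected population was split into 96-well plates; 6 h later cells were treated for 48 h (11-point dose curve, n = 4), then lysed. EC50 from firefly/Renilla ratio, 4-parameter agonist fit. CC50 from loss of constitutive Renilla signal, 4-parameter inhibitor fit.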

[3] = (§2) Cytotoxicity against human HEK293T cells transfected with DYRK1A co-tranfected with Renilla plasmid, pGL3-NFAT and NFATc1 assessed as reduction in luciferase activity by measuring cell number; format: cell-based, HEK-293T; how it was run: as §1
Homo sapiens = species: Homo sapiens; assay: Selectivity index, ratio of CC50 for human HEK293T cells transfected with DYRK1A co-tranfected with Renilla plasmid, pGL3-NFAT and NFATc1 assessed as reduction in luciferase activity by measuring cell number to EC50 for human DYRK1A transfected in HEK293T cells co-transfected with Renilla plasmid, pGL3-NFAT and NFATc1 assessed as derepression of NFAT-dependent luciferase activity measured after 48 hrs by luciferase assay; format: cell-based; how it was run: as §1
[4] = Cytotoxicity against mouse R7T1 cells assessed as reduction in cell viability measured after 48 hrs by Hoechst 33342 staining based analysis
How it was run: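 Mouse R7T1 β-cells cultured in high-glucose DMEM with 10% FBS, doxycycline and pyruvate, plated at 25,000 cells/well. Treated in quadruplicate 6 h later (0.169–10,000 nM) for 48 h. Cells fixed in paraformaldehyde and stained with 4 μM Hoechst 33342; nuclei counted by high-content imaging.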

[5] = Selectivity index, ratio of CC50 for mouse R7T1 cells assessed as reduction in cell viability measured after 48 hrs by Hoechst 33342 staining based analysis to MEC for inhibition of DYRK1A in human pancreatic islets assessed as induction of pancreatic beta-cells replication measured after 48 hrs by Hoechst 33342 staining based analysis
AURKB (Aurora kinase B) = AURKB (Aurora kinase B) (Homo sapiens, UniProt Q96GD4); assay: Inhibition of AURKB in human HEK293T cells assessed as reduction in cell viability at 40 nM measured after 48 hrs relative to control; format: cell-based, HEK-293T
How it was run: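 Cells were exposed to the Aurora inhibitor at 40 nM, alone or combined with a second DYRK1A inhibitor at 30, 90 or 270 nM, for 48 h. They were then fixed, stained and counted. Cell number is given as a percentage of untreated wells, with n = 4-16 and error bars as standard deviation.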

HEK-293T = assay: as §2; format: cell-based; conditions: hek-293t; how it was run: as §1
[6] = target: T1, Dual specificity tyrosine-phosphorylation-regulated kinase 1A; assay: Binding affinity to wild-type human partial length DYRK1A (H129 to S509 residues) expressed in mammalian expression system by Kinomescan method
How it was run: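 Kd measured in a KdELECT binding assay using an 11-point, 3-fold dilution series with three DMSO control points.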

[7] = target: Maternal embryonic leucine zipper kinase (Homo sapiens, UniProt Q14680); assay: Binding affinity to wild-type human full length MELK (M1 to V651 residues) expressed in bacterial expression system by Kinomescan method
[8] = Half life in mouse liver microsomes at 1 uM preincubated for 10 mins followed by NADPH addition and measured up to 40 mins by LC-MS/MS analysis; format: ADME, Microsome
How it was run: (§3)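 Human or mouse liver microsomes, each run separately, in 100 mM KxPO4 pH 7.4 with 10 mM MgCl2 and 1 μM test compound. Pre-incubated 10 min at 37 °C, then started with 1 mM NADPH. Quenched in acetonitrile stop solution at 0, 10, 20 and 40 min, centrifuged, diluted and analysed by LC-MS/MS.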

[9] = Half life in human liver microsomes at 1 uM preincubated for 10 mins followed by NADPH addition and measured up to 40 mins by LC-MS/MS analysis; format: ADME, Microsome; how it was run: as §3
[10] = Apparent permeability in human Caco2 cells measured after 2 hrs by LC-MS/MS analysis; format: ADME, cell-based, Caco-2; conditions: for Papp at 2 h: Caco-2
How it was run: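 Caco-2 monolayers grown on polycarbonate filter inserts (5 × 10⁵ cells/well seeded) and differentiated 21 ± 4 days. Transport run in HBSS with 25 mM HEPES, pH 7.4, 37 °C; compound added donor side. Receiver sampled over 2 h, donor at 0 and 2 h; LC-MS/MS with internal standard. Papp = (dC_rec/dt)/(A × C0,donor) × 10^6.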

Chain of Maternal embryonic leucine zipper kinase (Q14680 whole entry, the tested form may be a part): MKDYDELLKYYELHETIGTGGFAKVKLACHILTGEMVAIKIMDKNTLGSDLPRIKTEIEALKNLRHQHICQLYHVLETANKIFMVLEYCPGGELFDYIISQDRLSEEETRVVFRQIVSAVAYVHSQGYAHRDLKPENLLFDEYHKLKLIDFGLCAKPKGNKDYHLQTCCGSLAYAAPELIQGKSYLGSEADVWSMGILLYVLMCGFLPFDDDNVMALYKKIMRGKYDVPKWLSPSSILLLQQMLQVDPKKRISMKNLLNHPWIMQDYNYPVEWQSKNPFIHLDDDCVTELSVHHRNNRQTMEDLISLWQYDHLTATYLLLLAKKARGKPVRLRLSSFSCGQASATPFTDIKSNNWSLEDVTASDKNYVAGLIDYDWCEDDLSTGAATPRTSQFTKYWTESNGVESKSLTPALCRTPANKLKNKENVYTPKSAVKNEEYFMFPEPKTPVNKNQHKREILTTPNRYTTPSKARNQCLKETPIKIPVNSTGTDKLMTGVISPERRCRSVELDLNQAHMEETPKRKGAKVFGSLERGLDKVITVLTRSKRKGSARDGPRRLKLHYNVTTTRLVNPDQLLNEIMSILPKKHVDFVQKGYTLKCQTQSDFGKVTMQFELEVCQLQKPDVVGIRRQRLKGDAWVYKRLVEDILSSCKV
Chain of AURKB (Aurora kinase B) (Q96GD4 whole entry): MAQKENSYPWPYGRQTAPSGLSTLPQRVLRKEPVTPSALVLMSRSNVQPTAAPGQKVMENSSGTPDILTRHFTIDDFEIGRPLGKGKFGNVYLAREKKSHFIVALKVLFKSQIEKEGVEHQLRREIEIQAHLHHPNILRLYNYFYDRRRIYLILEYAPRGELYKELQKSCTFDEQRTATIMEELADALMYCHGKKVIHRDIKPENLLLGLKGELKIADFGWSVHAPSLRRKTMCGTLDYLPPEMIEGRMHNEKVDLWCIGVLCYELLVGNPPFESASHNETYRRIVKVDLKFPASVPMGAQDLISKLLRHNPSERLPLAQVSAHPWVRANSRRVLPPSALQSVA

Compound	MEC [1]	pEC50 [2]	pKd [6]	pKd [7]	t1/2 [8]	t1/2 [9]	Papp at 2 h [10]	Papp ([10]; caco-2, 2 h)	CC50 [3]	Ratio CC50/EC50 (Homo sapiens)	CC50 [4]	Selectivity Index [5]	inhibition at 48 h, 0.04 µM (AURKB (Aurora kinase B))	CC50 (HEK-293T)
CCOC(=O)c1cnc2ccc(-c3cc(Cl)c(O)c(Cl)c3)nc2c1N1CCNCC1	250 nM	7.14							10000 nM	> 137	> 10000 nM	>40		
O=C(O)c1ccc(Nc2ncc3c(n2)-c2ccc(Cl)cc2C(c2c(F)cccc2F)=NC3)cc1 [MLN-8054]													22%	
NC(=O)C[C@H]1CC[C@H](Nc2c(CO)cnc3ccc(-c4cc(Cl)c(O)c(Cl)c4)nc23)CC1	500 nM	7.13							1970 nM	27	1080 nM	2.2		
CCOC(=O)c1cnc2ccc(-c3cc(Cl)c(O)c(Cl)c3)nc2c1NC1CCN(C)CC1	3.3 nM	8.22			2.15 h	> 2.65 h	4.6 ×10⁻⁶ cm/s			170	387 nM	117		1020 nM
CC(=O)NC[C@H]1CC[C@H](Nc2c(CO)cnc3ccc(-c4cc(Cl)c(O)c(Cl)c4)nc23)CC1	500 nM	7.80								71	1710 nM	3.4		1140 nM
CCOC(=O)c1cnc2ccc(-c3cc(Cl)c(O)c(Cl)c3)nc2c1N[C@H]1CC[C@H](CC(N)=O)CC1	63 nM	7.37			> 2.65 h	0.467 h	0.01 ×10⁻⁶ cm/s		1890 nM	44	1390 nM	22		
CCNC(=O)c1cnc2ccc(-c3ccnc(N)c3)nc2c1N[C@H]1CC[C@H](CN(C)C)CC1	> 500 nM	7.34								> 216	330 nM			> 10000 nM
CN(C)C[C@H]1CC[C@H](Nc2c(C(=O)N3CCOCC3)cnc3ccc(-c4cc(Cl)c(O)c(Cl)c4)nc23)CC1		6.19								> 16				> 10000 nM
CCN(CCO)CCCOc1ccc2c(Nc3cc(CC(=O)Nc4cccc(F)c4)[nH]n3)ncnc2c1 [DEFOSBARASERTIB]													41%	
CCCCNC(=O)c1cnc2ccc(-c3cc(Cl)c(O)c(Cl)c3)nc2c1N[C@H]1CC[C@H](C(=O)N2CCOCC2)CC1	63 nM	7.25			> 2.65 h	1.58 h		9.1 ×10⁻⁶ cm/s	2120 nM	38	2440 nM	39		
CN(C)C[C@H]1CC[C@H](Nc2c(C#N)cnc3ccc(-c4cc(Cl)c(O)c(Cl)c4)nc23)CC1	10 nM	7.35								> 220	160 nM	16		> 10000 nM
CCOC(=O)c1cnc2ccc(-c3cc(C)c(O)c(C)c3)nc2c1N[C@H]1CC[C@H](CN(C)C)CC1	250 nM	7.92								> 842	> 10000 nM	>40		> 10000 nM
CCOC(=O)c1cnc2ccc(-c3cc(Cl)c(O)c(Cl)c3)nc2c1N[C@H]1CC[C@H](C(=O)N(C)C)CC1	31 nM	7.30	9.22	7.89	> 2.65 h	> 2.65 h	0.12 ×10⁻⁶ cm/s			119	2810 nM	91		5900 nM
CCOC(=O)c1cnc2ccc(-c3ccc(O)cc3)nc2c1N[C@H]1CC[C@H](CN(C)C)CC1		6.52								> 33				> 10000 nM
CCCCNC(=O)c1cnc2ccc(-c3cc(Cl)c(O)c(Cl)c3)nc2c1N[C@H]1CC[C@H](CN2CCOCC2)CC1		8.40							79 nM	18				
CCCCNC(=O)c1cnc2ccc(-c3cc(Cl)c(O)c(Cl)c3)nc2c1N[C@H]1CC[C@H](C(N)=O)CC1	125 nM	6.76								39	1790 nM	14		6850 nM

Continued, in another order:

MEC [1]	pEC50 [2]	pKd [6]	pKd [7]	t1/2 [8]	t1/2 [9]	Papp at 2 h [10]	Papp ([10]; caco-2, 2 h)	Compound	CC50 [3]	Ratio CC50/EC50 (Homo sapiens)	CC50 [4]	Selectivity Index [5]	inhibition at 48 h, 0.04 µM (AURKB (Aurora kinase B))	CC50 (HEK-293T)
22 nM	7.23							CCOC(=O)c1cnc2ccc(-c3ccnc(N)c3)nc2c1N[C@H]1CC[C@H](CN(C)C)CC1	1130 nM	19	328 nM	15		
	8.10	9.66	8.05					CCOC(=O)c1cnc2ccc(-c3cc(Cl)c(O)c(Cl)c3)nc2c1N[C@H]1CC[C@H](CN)CC1		20				165 nM
3.3 nM	7.43			0.25 h	0.617 h	2.7 ×10⁻⁶ cm/s		CCOC(=O)c1cnc2ccc(-c3ccnc(N)c3)nc2c1N[C@H]1CC[C@H](CN2CCOCC2)CC1	2960 nM	79	856 nM	259		
250 nM	7.01							CCOC(=O)c1cnc2ccc(-c3cc(Cl)c(O)c(Cl)c3)nc2c1N[C@H]1CC[C@H](C(=O)N2CCOCC2)CC1	3010 nM	21	2080 nM	8.3		
	6.45							CN(C)C[C@H]1CC[C@H](Nc2c(C(=O)N(C)C)cnc3ccc(-c4cc(Cl)c(O)c(Cl)c4)nc23)CC1		> 28				> 10000 nM
250 nM	7.00							CCOC(=O)c1cnc2ccc(-c3cc(Cl)c(O)c(Cl)c3)nc2c1N[C@H]1CC[C@H](CO)CC1	2670 nM	27	785 nM	3.1		
	8.52	10.12	7.92					CCCCNC(=O)c1cnc2ccc(-c3cc(Cl)c(O)c(Cl)c3)nc2c1N[C@H]1CC[C@H](CN(C)C)CC1		17				51 nM
125 nM	7.96							CC(=O)c1cnc2ccc(-c3cc(Cl)c(O)c(Cl)c3)nc2c1N[C@H]1CC[C@H](C(N)=O)CC1	1660 nM	153	231 nM	1.8		
31 nM	7.59							CCOC(=O)c1cnc2ccc(-c3cc(Cl)c(O)c(Cl)c3)nc2c1Nc1ccc(CN(C)C)cc1	3790 nM	146	226 nM	7.3		
	8.15	9.80	7.96					CCOC(=O)c1cnc2ccc(-c3cc(Cl)c(O)c(Cl)c3)nc2c1N[C@H]1CC[C@H](CN(C)C)CC1		26				186 nM
	5.87							CCOC(=O)c1cnc2ccc(-c3ccc(O)nc3)nc2c1N[C@H]1CC[C@H](CN(C)C)CC1	> 10000 nM	> 7.5				
68 nM	7.82							CCOC(=O)c1cnc2ccc(-c3cc(Cl)c(O)c(Cl)c3)nc2c1N[C@H]1CC[C@H](CNC(C)=O)CC1		217	1020 nM	15		3340 nM
